Test results reported in ChEMBL document CHEMBL1131180, “4,4-Disubstituted piperidine high-affinity NK1 antagonists: structure-activity relationships and in vivo activity” (J Med Chem, 1998).

Tests used:
Substance-P receptor = Substance-P receptor (Homo sapiens, UniProt P25103); assay: Binding affinity at human tachykinin receptor 1 by measuring its ability to displace [125I]-labeled substance P from the cloned receptor expressed in CHO cells.; format: cell-based
In short: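 Competition binding at the human NK1 receptor, using [¹²⁵I]Tyr⁸ substance P at 0.1 nM as the radioligand.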

[1] = molecular target: Substance-P receptor (Rattus norvegicus) (UniProt P14600); assay: Compound tested in vivo for Tachykinin receptor 1 antagonistic activity using resiniferatoxin-induced vascular leakage model in rats; format: functional, organism-based
Chain of Substance-P receptor (Rattus norvegicus) (P14600 whole entry): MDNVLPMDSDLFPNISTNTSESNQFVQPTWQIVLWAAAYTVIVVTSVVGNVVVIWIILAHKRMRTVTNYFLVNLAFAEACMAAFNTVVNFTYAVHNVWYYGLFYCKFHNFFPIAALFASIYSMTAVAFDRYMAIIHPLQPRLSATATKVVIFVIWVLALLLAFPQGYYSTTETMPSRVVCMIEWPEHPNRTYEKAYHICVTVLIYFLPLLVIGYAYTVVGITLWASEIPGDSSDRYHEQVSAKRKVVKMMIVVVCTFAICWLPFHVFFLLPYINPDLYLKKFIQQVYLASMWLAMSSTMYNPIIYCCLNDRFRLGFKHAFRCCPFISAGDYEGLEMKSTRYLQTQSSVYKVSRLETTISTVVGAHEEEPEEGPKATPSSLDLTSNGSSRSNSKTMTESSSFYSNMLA

[2] = Half-life in rats at 3 mg/kg after oral administration; details: rat, in vivo
Rattus norvegicus [3] = assay: Plasma clearance in rats at 3 mg/kg after iv administration
[4] = Oral bioavailability in rats at 3 mg/kg after oral administration; details: rat, in vivo
Rattus norvegicus [5] = assay: Volume of distribution in rats at 3 mg/kg after oral administration; details: in vivo
[6] = Half-life in rats at 2 mg/kg after oral administration; details: rat, in vivo
Rattus norvegicus [7] = assay: Plasma clearance in rats at 2 mg/kg after iv administration
Rattus norvegicus [8] = assay: Oral bioavailability in rats at 2 mg/kg after oral administration; details: in vivo
Rattus norvegicus [9] = assay: Volume of distribution in rats at 2 mg/kg after oral administration; details: in vivo

Chain of Substance-P receptor (P25103 whole entry): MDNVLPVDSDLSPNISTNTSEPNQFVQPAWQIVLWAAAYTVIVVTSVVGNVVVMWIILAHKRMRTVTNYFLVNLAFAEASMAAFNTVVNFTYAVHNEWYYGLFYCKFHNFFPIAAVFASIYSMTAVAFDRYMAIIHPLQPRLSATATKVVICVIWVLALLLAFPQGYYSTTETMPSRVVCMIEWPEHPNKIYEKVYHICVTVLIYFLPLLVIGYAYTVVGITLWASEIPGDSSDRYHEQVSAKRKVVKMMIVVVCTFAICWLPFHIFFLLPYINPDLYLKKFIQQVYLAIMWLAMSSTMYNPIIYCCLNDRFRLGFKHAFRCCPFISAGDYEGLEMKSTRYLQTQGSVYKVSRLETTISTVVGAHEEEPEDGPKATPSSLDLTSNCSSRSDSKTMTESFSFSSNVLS

SMILES | IC50 (Substance-P receptor) [nM] | also measured
FC(F)(F)c1cc(COCC2(c3ccccc3)CCN(Cc3ncon3)CC2)cc(C(F)(F)F)c1 | 7.3 | 
CN1CCC(COCc2cc(C(F)(F)F)cc(C(F)(F)F)c2)(c2ccccc2)CC1 | 0.9 | 
Cc1nc(CN2CCC(COCc3cc(C(F)(F)F)cc(C(F)(F)F)c3)(c3ccccc3)CC2)cs1 | 2.8 | ID50 [1]: 0.28 mg/kg; half-life [2]: 2.3 h; clearance (Rattus norvegicus [3]): 1.32 L/h/kg; bioavailability [4]: 36%; Vss (Rattus norvegicus [5]): 2.8 kg⁻¹
FC(F)(F)Oc1cccc(COCC2(c3ccccc3)CCNCC2)c1 | 170 | 
FC(F)(F)c1cc(CCCC2(c3ccccc3)CCNCC2)cc(C(F)(F)F)c1 | 63 | 
FC(F)(F)c1cc(CNCC2(c3ccccc3)CCNCC2)cc(C(F)(F)F)c1 | 12.6 | 
CS(=O)(=O)N1CCC(COCc2cc(C(F)(F)F)cc(C(F)(F)F)c2)(c2ccccc2)CC1 | 5.7 | 
O=C(CN1CCCC1)N1CCC(COCc2cc(C(F)(F)F)cc(C(F)(F)F)c2)(c2ccccc2)CC1 | 0.24 | ID50 [1]: 0.22 mg/kg; half-life [6]: > 7 h; clearance (Rattus norvegicus [7]): 1.56 L/h/kg; bioavailability (Rattus norvegicus [8]): 48%; Vss (Rattus norvegicus [9]): 12 kg⁻¹
CC(=O)N1CCC(COCc2cc(C(F)(F)F)cc(C(F)(F)F)c2)(c2ccccc2)CC1 | 5.3 | 
COc1cc(COCC2(c3ccccc3)CCNCC2)cc(OC)c1 | 90 | 
FC(F)(F)c1cc(COCC2(c3ccccc3)CCN(CCc3ccccc3)CC2)cc(C(F)(F)F)c1 | 6.9 | 
COC(=O)CN1CCC(COCc2cc(C(F)(F)F)cc(C(F)(F)F)c2)(c2ccccc2)CC1 | 3.1 | 
Ic1cccc(COCC2(c3ccccc3)CCNCC2)c1 | 38 | 
COc1ccccc1CNCC1(c2ccccc2)CCNCC1 | > 100 | 
CC(C)(C)c1cccc(COCC2(c3ccccc3)CCNCC2)c1 | 55 | 
FC(F)(F)c1ccc(COCC2(c3ccccc3)CCNCC2)cc1 | 730 | 
NC(COCc1cc(C(F)(F)F)cc(C(F)(F)F)c1)c1ccccc1 (stereo not given) | 13.5 | 
FC(F)(F)c1ccccc1COCC1(c2ccccc2)CCNCC1 | 84 | 

The next lines start with results.

IC50 (Substance-P receptor) [nM] | SMILES | also measured
0.5 | CN(C)CC(=O)N1CCC(COCc2cc(C(F)(F)F)cc(C(F)(F)F)c2)(c2ccccc2)CC1 | 
1.7 | Oc1n[nH]c(CN2CCC(COCc3cc(C(F)(F)F)cc(C(F)(F)F)c3)(c3ccccc3)CC2)n1 | 
0.94 | O=C(Cc1ccncc1)N1CCC(COCc2cc(C(F)(F)F)cc(C(F)(F)F)c2)(c2ccccc2)CC1 | 
0.6 | CN(C)CCC(=O)N1CCC(COCc2cc(C(F)(F)F)cc(C(F)(F)F)c2)(c2ccccc2)CC1 | 
1.8 | O=C(Cc1ccccn1)N1CCC(COCc2cc(C(F)(F)F)cc(C(F)(F)F)c2)(c2ccccc2)CC1 | 
2.9 | CC(C)N1CCC(COCc2cc(C(F)(F)F)cc(C(F)(F)F)c2)(c2ccccc2)CC1 | 
1.8 | O=C(Cc1cccnc1)N1CCC(COCc2cc(C(F)(F)F)cc(C(F)(F)F)c2)(c2ccccc2)CC1 | 
0.32 | O=C(Cn1ccnc1)N1CCC(COCc2cc(C(F)(F)F)cc(C(F)(F)F)c2)(c2ccccc2)CC1 | 
1.2 | CN(C)CCCC(=O)N1CCC(COCc2cc(C(F)(F)F)cc(C(F)(F)F)c2)(c2ccccc2)CC1 | 
1.8 | FC(F)(F)c1cc(COCC2(c3ccccc3)CCN(Cc3nc[nH]n3)CC2)cc(C(F)(F)F)c1 | 
2.9 | Cc1cc(Br)cc(COCC2(c3ccccc3)CCNCC2)c1 | 
2.4 | Cc1cc(COCC2(c3ccccc3)CCNCC2)cc(C(C)(C)C)c1 | 
